Source: ChEMBL document CHEMBL2169863, “Discovery, structure-activity relationship, and biological evaluation of noninhibitory small molecule chaperones of glucocerebrosidase” (J Med Chem, 2012)
Positions count from the first letter of the chain named. Calls of active or inactive are those of the source. Unless noted, no cut-off for these calls is given here.

How the values were obtained:
[1] = target: T1, Lysosomal acid glucosylceramidase (Homo sapiens, UniProt P04062, N409S); assay: Inhibition of glucocerebrosidase N370S mutant using 4-methylumbellifereno-Glc as substrate incubated for 5 mins prior to substrate addition measured after 20 mins by fluorimetric analysis
[2] = target: T1, Lysosomal acid glucosylceramidase; assay: Inhibition of glucocerebrosidase N370S mutant in Gaucher patient spleen homogenate using 4-methylumbellifereno-Glc as substrate incubated for 5 mins prior to substrate addition measured after 20 mins by fluorimetric analysis; type: tissue-based
[3] = target: T2, Lysosomal acid glucosylceramidase (Homo sapiens, UniProt P04062); assay: Inhibition of wild type glucocerebrosidase in human spleen homogenate using 4-methylumbellifereno-Glc as substrate incubated for 5 mins prior to substrate addition measured after 20 mins by fluorimetric analysis; type: tissue-based
T2 sequence (P04062 whole entry): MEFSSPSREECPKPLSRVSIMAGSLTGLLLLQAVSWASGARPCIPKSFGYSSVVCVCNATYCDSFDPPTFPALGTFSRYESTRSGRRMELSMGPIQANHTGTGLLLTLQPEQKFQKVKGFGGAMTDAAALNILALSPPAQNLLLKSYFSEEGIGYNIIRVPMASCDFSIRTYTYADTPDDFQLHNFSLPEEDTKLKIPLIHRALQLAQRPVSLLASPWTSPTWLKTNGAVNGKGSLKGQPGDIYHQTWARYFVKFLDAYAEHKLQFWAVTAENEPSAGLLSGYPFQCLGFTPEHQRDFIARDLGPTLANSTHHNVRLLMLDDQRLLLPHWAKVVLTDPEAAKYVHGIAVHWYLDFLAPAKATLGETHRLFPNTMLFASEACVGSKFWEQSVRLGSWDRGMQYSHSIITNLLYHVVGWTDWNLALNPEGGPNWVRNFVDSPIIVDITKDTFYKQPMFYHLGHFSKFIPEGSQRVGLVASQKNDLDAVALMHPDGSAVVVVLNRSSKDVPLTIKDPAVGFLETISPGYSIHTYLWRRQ

[4] = target: T2, Lysosomal acid glucosylceramidase; assay: Inhibition of wild type glucocerebrosidase using 4-methylumbellifereno-Glc as substrate incubated for 5 mins prior to substrate addition measured after 20 mins by fluorimetric analysis
Homo sapiens = organism: Homo sapiens; assay: Ratio of half-maximal activation concentration for glucocerebrosidase N370S (unknwon origin) to half-maximal activation concentration for glucocerebrosidase N370S in Gaucher patient spleen homogenate; type: tissue-based
[5] = target: T3, Lysosomal acid glucosylceramidase (Homo sapiens) (UniProt P04062); assay: Ratio of half-maximal activation concentration for wild type glucocerebrosidase to half-maximal activation concentration for wild type glucocerebrosidase in human spleen homogenate; type: tissue-based
T3 sequence (whole entry): T2 sequence (P04062 whole entry)

[6] = target: T3, Lysosomal acid glucosylceramidase (Homo sapiens); assay: Activation of wild type glucocerebrosidase using 4methylumbelliferone-Glc as substrate assessed as half-maximal activation concentration incubated for 5 mins prior to substrate addition measured after 30 to 45 mins by fluorimetric analysis
Method in brief: (§1)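 Purified recombinant enzyme at 5 nM final: wt in citrate/KH₂PO₄ pH 5.9, N370S at pH 7, both with 0.01% Tween-20. Compound was titrated 0.5 nM to 58 μM and preincubated 5 min at room temperature. Reaction used 1 mM 4MU-Glc for 30−45 min at 37 °C and was stopped at pH 10. Read-out was fluorescence at Ex 365/Em 440 nm.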

[7] = target: T3, Lysosomal acid glucosylceramidase (Homo sapiens); assay: Activation of wild type glucocerebrosidase in human spleen homogenate using resorufin beta-D-glucopyranoside as substrate incubated for 5 mins prior to substrate addition measured after 30 to 45 mins by fluorimetric analysis; type: tissue-based
Method in brief: (§2)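 Spleen homogenate (27 μg final) in pH 5 citrate/phosphate buffer with 0.01% Tween-20. Compound was titrated 0.5 nM to 58 μM and preincubated 5 min at room temperature. Resorufin β-D-glucopyranoside was 15 μM final, incubated 30−45 min at 37 °C and stopped with 1 M Tris-HCl pH 8.0. Read-out was fluorescence at Ex 573/Em 610 nm.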

[8] = test system: T4, Lysosomal acid glucosylceramidase (Homo sapiens), P04062 [N409S]; assay: Activation of glucocerebrosidase N370S mutant using 4methylumbelliferone-Glc as substrate assessed as half-maximal activation concentration incubated for 5 mins prior to substrate addition measured after 30 to 45 mins by fluorimetric analysis; method in brief: as §1
T4 sequence (whole entry): T2 sequence (P04062 whole entry) with N409S

[9] = target: T3, Lysosomal acid glucosylceramidase (Homo sapiens); assay: Activation of wild type glucocerebrosidase using resorufin beta-D-glucopyranoside as substrate incubated for 5 mins prior to substrate addition measured after 30 to 45 mins by fluorimetric analysis
Method in brief: (§3)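 Purified recombinant enzyme at 5 nM final: wt in citrate/KH₂PO₄ pH 5.9, N370S at pH 7, with 0.01% Tween-20. Compound was preincubated 5 min at room temperature. Resorufin β-D-glucopyranoside was 15 μM final for 30−45 min at 37 °C, stopped with Tris-HCl pH 8.0. Read-out was fluorescence at Ex 573/Em 610 nm.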

[10] = Activation of alpha-galactosidase using 4-MU-alpha-galactose as substrate
[11] = test system: T4, Lysosomal acid glucosylceramidase (Homo sapiens), P04062 [N409S]; assay: Activation of glucocerebrosidase N370S mutant in Gaucher patient spleen homogenates using 4-methylumbelliferone-Glc as substrate assessed as half-maximal activation concentration incubated for 5 mins prior to substrate addition measured after 30 to 45 mins by fluorimetric analysis; type: tissue-based
Method in brief: (§4)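 Spleen homogenate (27 μg final) in pH 5 citrate/phosphate buffer with KCl, NaCl, MgCl₂ and 0.01% Tween-20. Compound was titrated 0.5 nM to 58 μM and preincubated 5 min at room temperature. Reaction used 1 mM 4MU-Glc for 30−45 min at 37 °C and was stopped with NaOH/glycine pH 10. Read-out was fluorescence at Ex 365/Em 440 nm. AC₅₀ is the average of N = 2.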

[12] = target: T3, Lysosomal acid glucosylceramidase (Homo sapiens); assay: Activation of wild type glucocerebrosidase in human spleen homogenate using 4methylumbelliferone-Glc as substrate assessed as half-maximal activation concentration incubated for 5 mins prior to substrate addition measured after 30 to 45 mins by fluorimetric analysis; type: tissue-based; method in brief: as §4
[13] = test system: T4, Lysosomal acid glucosylceramidase (Homo sapiens), P04062 [N409S]; assay: Activation of glucocerebrosidase N370S mutant in Gaucher patient spleen homogenate using resorufin beta-D-glucopyranoside as substrate incubated for 5 mins prior to substrate addition measured after 30 to 45 mins by fluorimetric analysis; type: tissue-based; method in brief: as §2
[14] = test system: T4, Lysosomal acid glucosylceramidase (Homo sapiens), P04062 [N409S]; assay: Activation of glucocerebrosidase N370S mutant using resorufin beta-D-glucopyranoside as substrate incubated for 5 mins prior to substrate addition measured after 30 to 45 mins by fluorimetric analysis; method in brief: as §3
[15] = target: Lysosomal alpha-glucosidase (Homo sapiens) (UniProt P10253); assay: Activation of alpha-glucosidase using 4-MU-alpha-glucose as substrate
[16] = target: T1, Lysosomal acid glucosylceramidase; assay: Inhibition of glucocerebrosidase N370S mutant in Gaucher patient spleen homogenate using 4-methylumbellifereno-Glc as substrate incubated for 5 mins prior to substrate addition measured after 30 to 45 mins by fluorimetric analysis
[17] = test system: T4, Lysosomal acid glucosylceramidase (Homo sapiens), P04062 [N409S]; assay: Activation of Glucocerebrosidase N370S/N370S mutant translocation to lysosome in Gaucher patient dermal fibroblasts incubated for 6 days by LAMP2 colocalization-based laser scanning confocal microscopic analysis relative to vehicle-treated control
Method in brief: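 N370S/N370S Gaucher dermal fibroblasts were treated 6 days at 1, 5 or 25 μM, with DMSO vehicle control. Cells were fixed in 3% paraformaldehyde, permeabilized with Triton-X and stained with anti-GCase R386 (Alexa555), anti-LAMP-2 (Alexa488) and DAPI. Confocal imaging used constant laser settings, scoring GCase/LAMP-2 colocalization.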

Liver [18] = assay: Metabolic stability in CD1 mouse liver microsomes assessed as compound remaining at 1 uM after 60 mins by LC/MS/MS analysis in presence of NADPH; type: ADME, Microsome; conditions: 1 h
Method in brief: (§5)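 Compound at 1 μM was incubated in duplicate with CD-1 mouse liver microsomes at 37 °C in 100 mM potassium phosphate pH 7.4 with 3 mM MgCl₂, with or without 2 mM NADPH, for 60 min. Reaction was quenched in cold acidified MeCN with internal standard. Parent was quantified by LC−MS/MS as percent of time zero.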

Liver [19] = assay: Metabolic stability in CD1 mouse liver microsomes assessed as compound remaining at 1 uM after 60 mins by LC/MS/MS analysis in absence of NADPH; type: ADME, Microsome; conditions: 1 h; method in brief: as §5
[20] = test system: T4, Lysosomal acid glucosylceramidase (Homo sapiens), P04062 [N409S]; assay: Activation of glucocerebrosidase N370S mutant using C12-BODIPY-GlcCer as substrate assessed as half-maximal activation concentration incubated for 5 mins prior to substrate addition measured after 30 to 45 mins by HPLC analysis
Method in brief: (§6)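 N370S/N370S patient spleen homogenate at 140 μg/well. Compound was tested at 9 concentrations, 1:2 dilutions from 50 μM. Substrate was 2 mM 4MU-Glc or the C12-BODIPY substrate at 25 μM; other conditions as the plate assay. Stopped reactions were separated on C18 HPLC with fluorescence detection: 4MU at 365/440 nm, C12-BODIPY-Cer at 506/540 nm.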

[21] = test system: T4, Lysosomal acid glucosylceramidase (Homo sapiens), P04062 [N409S]; assay: Activation of glucocerebrosidase N370S mutant using 4-methylumbelliferone-beta-Glc as substrate incubated for 5 mins prior to substrate addition measured after 30 to 45 mins by HPLC analysis; method in brief: as §6

Row | Ratio (Homo sapiens) | Ratio [5] | Activity [7] | Activity [9] | Activity [10] | Activity [11] | Activity [13] | Activity [14] | Activity [15] | SMILES | further results
1 | 3 | 3 | inactive | inactive | inactive | 3.66 µM | inactive | inactive | inactive | Cc1cc(C)n2ncc(C(=O)Nc3ccc(Cl)c(Cl)c3)c2n1 | Activity [6]: 14.1 µM; Activity [8]: 15.9 µM; Activity [12]: 4.47 µM
2 | 3 | 3 | inactive | inactive | inactive | 2.24 µM | inactive | inactive | inactive | CCc1ccc(NC(=O)c2cnn3c(C(F)F)cc(C)nc23)cc1 | –
3 | – | – | – | – | inactive | 2.06 µM | – | – | inactive | Cc1cc(C)n2ncc(C(=O)Nc3ccc(Br)cc3)c2n1 | Stability (Liver [18]): 12%; Stability (Liver [19]): 86%; Activity [20]: inactive; Activity [21]: Dose-dependent effect
4 | – | – | – | – | inactive | 1.46 µM | – | – | inactive | Cc1cc(C)n2ncc(C(=O)Nc3ccc(C(F)(F)F)cc3)c2n1 | Stability (Liver [18]): 83%; Stability (Liver [19]): 100%; Activity [20]: inactive; Activity [21]: Dose-dependent effect
5 | 3 | 3 | inactive | inactive | inactive | 4.6 µM | inactive | inactive | inactive | O=C(Nc1ccccc1Sc1ccccc1)c1cnn2c(C(F)F)cc(C3CC3)nc12 | Activity [20]: inactive; Activity [21]: Dose-dependent effect
6 | 3 | 3 | inactive | inactive | inactive | – | inactive | inactive | inactive | CCC(C)c1ccc(NC(=O)c2cnn3c(C(F)F)cc(C)nc23)cc1 (configuration not stated) | –

More lines, now with the values behind:

Row | SMILES | Ratio (Homo sapiens) | Ratio [5] | Activity [7] | Activity [9] | Activity [10] | Activity [11] | Activity [13] | Activity [14] | Activity [15] | further results
7 | O=S(=O)(c1ccc2ccccc2c1)N1CCN(c2nc(-c3cccs3)nc3ccccc23)CC1 | – | – | – | – | – | – | – | – | – | IC50 [1]: Not Active; IC50 [2]: 330 nM; IC50 [3]: 280 nM; IC50 [4]: 8900 nM
8 | CCc1nnc(NC(=O)c2ccc(NS(=O)(=O)c3ccccc3)cc2)s1 | – | – | – | – | – | – | – | – | – | IC50 [16]: Not Active
9 | Cc1cc(C)n2ncc(C(=O)NCCCCO)c2n1 | – | – | – | – | inactive | inactive | – | – | inactive | Activity [17]: inactive
10 | COc1ccc(Cl)cc1Nc1nc(NCCO)nc(N2CCCC2)n1 | – | – | – | – | – | – | – | – | – | IC50 [16]: Not Active
11 | S=C(NCCCc1c[nH]cn1)NCCCN(Cc1ccc(Cl)c(Cl)c1)c1ccc(Br)cn1 | – | – | – | – | – | – | – | – | – | IC50 ([1]; read-out: IC50): 2500 nM; IC50 [3]: 360 nM; IC50 [4]: 710 nM
